Most compounds without a hit are left out; they make up all but 2.5% or so of the library.
HIV Env fusion = inhibitors of HIV-1 Env-driven cell-cell fusion, primary screen, HeLa-JRFL effector, CEM21 target cells, luciferase; inhibition, % at 12.3 µM; 360,000 compounds, 1.1% hits; AID 651610, 2012;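 active = mean replicate inhibition score of at least 50 and every replicate individually at or above 50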;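 note: 0% = plate neutral controls and 100% = maraviroc near 300 nM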
N-glyco inh = increase of ERlucT glycosylation luciferase signal, primary screen, N-linked glycosylation inhibitor project, D54 ERlucT cells, luminescence, set 2 | D54 ERlucT glycosylation luciferase reporter, 24 h; percent of 100 nM tunicamycin response | reporter increase, % at 12.5 µM | 360,000 compounds, 0.23% hits;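 active = mean luciferase reporter signal, scaled so untreated is 0 and the glycosylation-blocking control 100, at or above a set limit in every replicate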;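 note: luciferase carries N-glycosylation sites so blocking glycosylation raises the light; 0% = median of neutral control wells and 100% = median of 100 nM tunicamycin wells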
FN deposit inh = inhibitors of fibronectin matrix deposition, primary screen, AH1F cells, Alexa488-fibronectin fluorescence, plate reader | AH1F fibroblasts, overnight | inhibition, % at 12.6 µM | 350,000 compounds, 0.086% hits | AID 743247, 2014;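 active = mean inhibition across replicates of 30% or more, regardless of how many single replicates reach that level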;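 note: positive control wells lacked labelled fibronectin entirely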
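Material – AH1F fibroblast monolayer, labelled fibronectin deposition · Reagent – labelled fibronectin 24 nM · Timing – 1 h adhesion, overnight exposure · Measured by – fluorescence at 485 nm excitation, 525 nm emission · Read-out – inhibition of fibronectin deposition signal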
EWS-Fli inh = EWS/Fli-driven NR0B1 reporter inhibitors, primary screen, A673 cells, NR0B1 luciferase, luminescence, MLPCN library. viability-normalised. 350,000 compounds, 0.67% hits. inhibition, % at 12.6 µM;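 active = mean inhibition of at least 50% after viability correction, with every replicate also passing that limit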;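 note: firefly luciferase signal divided by Alamar Blue viability fluorescence both relative to DMSO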
PAX8 inh HTS = inhibitors of PAX8-driven TPO luciferase reporter, primary screen, RMG-I cells, single concentration; 360,000 compounds, 1.2% hits; inhibition, % at 12.6 µM; SteadyGlo, 24 h;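 active = mean replicate inhibition at least 60% with every replicate also reaching 60%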;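 note: luciferase light reporting Pax8 driven TPO promoter activity; plate controls were median of neutral control wells for no effect and mitoxantrone controls for full effect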
MLL AF4-AF9 inh = inhibitors of AF4 peptide binding to AF9, primary screen, biochemical, AlphaScreen, biotin-AF4 peptide, FLAG-AF9, single point; inhibition, % at 10 µM; 350,000 compounds, 0.47% hits; AID 651704, 2012;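 active = every replicate reaching a set inhibition limit, whatever the replicate mean, cut at about 25% in these data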;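 note: 0% = plate neutral control median and 100% = total signal loss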
Target sequence (P42568 whole entry, looked up): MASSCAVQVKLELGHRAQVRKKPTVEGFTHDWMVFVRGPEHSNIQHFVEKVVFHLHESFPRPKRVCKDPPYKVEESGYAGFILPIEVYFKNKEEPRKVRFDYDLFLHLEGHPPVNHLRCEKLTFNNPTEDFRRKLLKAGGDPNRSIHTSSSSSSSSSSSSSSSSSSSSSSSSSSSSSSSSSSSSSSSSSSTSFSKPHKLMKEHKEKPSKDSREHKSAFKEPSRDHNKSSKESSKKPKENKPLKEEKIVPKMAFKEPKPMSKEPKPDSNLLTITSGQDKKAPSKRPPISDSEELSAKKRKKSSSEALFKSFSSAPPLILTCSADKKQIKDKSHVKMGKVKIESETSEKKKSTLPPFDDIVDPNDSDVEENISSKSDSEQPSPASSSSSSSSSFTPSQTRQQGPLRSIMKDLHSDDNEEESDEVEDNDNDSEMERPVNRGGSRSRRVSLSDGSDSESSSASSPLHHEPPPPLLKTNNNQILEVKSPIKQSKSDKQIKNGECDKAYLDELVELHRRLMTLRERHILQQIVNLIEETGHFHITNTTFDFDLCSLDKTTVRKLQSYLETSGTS
* hit, by the source's call; ? = inconclusive; / = not tested or not shown; [ ] = another dose, or the depositor's remark.

SMILES	HIV Env fusion	N-glyco inh	FN deposit inh	EWS-Fli inh	PAX8 inh HTS	MLL AF4-AF9 inh
COc1cc(Cl)c(C)cc1NC(=O)CN1CCN(C(=O)C2CC2)CC1	/	27.6*	/	/	/	/
COc1ccc(S(=O)(=O)Nc2ccc3c(c2)CC(=O)N([C@H](C)CO)C[C@H](C)[C@@H](CN(C)Cc2ccc(Cl)c(Cl)c2)O3)cc1	23.3[16.7 µM]	/	/	-0.3	75.3*	0.7
CCCCCCCOC(=O)C[N+](C)(C)CCOC1CC2CCC1(C)C2(C)C (stereo not drawn)	75.1*	10.1	-3.7	67.4*	46.3	12.7
Cc1ccccc1CN(C)C[C@H]1OCc2cn(nn2)CCCC(=O)N([C@H](C)CO)C[C@@H]1C	2.9[16.7 µM]	/	5.6	-4.7	/	-0.9
CCCNC(=O)C[C@@H]1CC[C@@H]2[C@@H](COc3ccc(NC(=O)c4ccc(OC)cc4)cc3C(=O)N2C)O1	4.5[16.7 µM]	/	3.0	10.3	-9.5	/
COC(=O)C[C@H]1CC[C@H]2[C@@H](COc3ccc(NS(=O)(=O)c4ccc(F)cc4)cc3C(=O)N2C)O1	7.4[16.7 µM]	/	-3.0	1.5	/	-1.6
CCC[C@H](CN[C@@H](CNC)[C@H](C)O)NCCc1ccc(OC)cc1	9.5	-1.1	1.5	-6.6	-10.5	1.6
Cc1ccc(S(=O)(=O)C(NC(=O)c2ccccc2)=C(Cl)Cl)cc1	-137.2	74.9*	3.7	/	10.4	/
O=C(N/N=C/c1c(O)ccc2ccccc12)c1ccc(CO)nc1	-3.1	-9.7	14.5	3.9	71.3*	2.4
Cc1ccc(S(=O)(=O)Nc2ccc3c(c2)C(=O)N([C@H](C)CO)C[C@@H](C)[C@H](CN(C)S(=O)(=O)c2ccc(Cl)cc2)OCCCC[C@H](C)O3)cc1	/	/	12.9	23.0	87.8*	-17.4
O=C(NC(=S)N1CCN(Cc2ccc3c(c2)OCO3)CC1)c1ccc(Cl)cc1	-8.5	-2.3	/	3.4	7.3	/
COC(=O)CNC(c1ccccc1)c1cc(C)ccc1NC(=O)CNC(=O)OCc1ccccc1 (stereo not drawn)	72.6*	-2.3	/	/	/	/
Cn1c(-c2cccc(Br)c2)cnc1NCc1ccccc1O	16.8	-1.4	-0.7	-7.0	-6.0	26.2*
CC(C)NC(=O)Nc1ccc2c(c1)C(=O)N([C@@H](C)CO)C[C@@H](C)[C@@H](CN(C)C(=O)CCC(F)(F)F)OCCCC[C@H](C)O2	-17.3[16.7 µM]	/	-6.3	/	-6.7	-1.9
CCNC(=O)Nc1ccc2c(c1)C(=O)N(C)[C@@H]1CC[C@H](CC(=O)NCc3cccc(F)c3)O[C@@H]1CO2	1.0[16.7 µM]	/	-5.6	10.4	-10.4	/
COc1ccccc1-c1ccc2c(c1)[C@H]1[C@H](CCN1C(=O)C1CCCCC1)[C@@H](CO)N2	/	/	4.1	8.5	90.2*	12.5
CN(Cc1ccccc1)N=Nc1nc[nH]c1C(N)=O	-0.9	-1.5	-14.7	-0.1	87.0*	-6.5
CN1CCN(CCCN2c3ccccc3Sc3ccc(S(=O)(=O)N(C)C)cc32)CC1	11.4	-0.7	-1.2	25.3	-14.3	24.2
COc1ccc2c3c([nH]c2c1)[C@@H](CO)N(C(=O)CN1CCOCC1)CC31CN(C(C)=O)C1	/	/	/	-13.2	/	-4.3
COc1cccc(S(=O)(=O)Nc2ccc3c(c2)[C@@H]2C[C@@H](CC(=O)N4CCCCC4)O[C@@H](CO)[C@@H]2O3)c1	4.9[16.7 µM]	/	/	-0.1	0.4	-0.9
CN1[C@@H]2c3cccc(=O)n3C[C@@H]2[C@@H](CO)[C@@H]1C(=O)NCCc1ccccc1	/	/	/	-4.4	0.6	2.1
Cc1ccc(NC(=S)N(CCCN2CCOCC2)Cc2ccccn2)cc1	/	0.9	1.7	2.9	110.4*	12.7
CC(=O)OC(COC1C[C@@H]2CC[C@@]1(C)C2(C)C)C[N+]1(C)CCCCC1 (stereo partly drawn)	-13.9	4.5	3.7	11.8	-11.7	1.2
COc1ccc(N2CCN(C3CCCN(S(=O)(=O)c4ccc(C)cc4C)C3)CC2)cc1 (stereo not drawn)	31.7	-4.4	2.5	10.0	9.6	31.6*
C[C@@H]1CN([C@H](C)CO)S(=O)(=O)c2ccc(C#Cc3ccc(F)cc3)cc2O[C@H]1CN(C)C(=O)NC1CCCC1	20.6[16.7 µM]	/	6.1	28.9	/	-3.6
SMILES	HIV Env fusion	N-glyco inh	FN deposit inh	EWS-Fli inh	PAX8 inh HTS	MLL AF4-AF9 inh
COc1ccc2c3c(n(C)c2c1)[C@H](CO)N(Cc1ccc(Cl)cc1)CC31CCN(CC2CC2)CC1	/	/	15.7	8.3	/	29.5*
O=C1C(=C(c2ccccc2)N2CCOCC2)Cc2ccccc21	-464.8	-4.9	/	60.3*	113.0*	16.0
O=C(C[C@@H]1CC[C@@H]2[C@H](COC[C@H](O)CN2C(=O)c2ccccc2)O1)NCc1ccc(-c2ccccc2)cc1	5.6[16.7 µM]	/	-0.9	2.3	4.5	3.1
CN1C(=O)c2cc(NC(=O)c3cccc(Cl)c3)ccc2OC[C@H]2O[C@H](CC(=O)NC3CCCCC3)CC[C@H]21	26.4[16.7 µM]	/	0.5	9.8	20.2	/
CCOc1ccc(/C=N/NC(=O)c2cc3c(OC)cccc3[nH]2)cc1	-6.3	50.3*	5.2	25.7	11.5	-1.5
CC(C)NC(=O)Nc1ccc2c(c1)C(=O)N([C@@H](C)CO)C[C@H](C)[C@H](CN(C)C(=O)Nc1ccc(F)cc1)O2	70.4*[16.7 µM]	/	12.8	-19.2	-10.4	-3.5
COc1ccccc1C#Cc1ccc2c(c1)O[C@@H](CN(C)Cc1ccncc1)[C@@H](C)CN([C@H](C)CO)S2(=O)=O	?	/	/	21.6	4.2	0.2
Cc1ccc(S(=O)(=O)N[C@H]2CC[C@H](CCNC(=O)c3ccc4c(c3)OCO4)O[C@H]2CO)cc1	-1.0[16.7 µM]	/	/	3.1	5.5	-0.7
Cc1ccccc1-c1cnc2c(c1)C(=O)N([C@@H](C)CO)C[C@H](C)[C@@H](CN(C)C(=O)CN(C)C)O2	-19.2[16.7 µM]	/	4.7	-7.3	/	0.5
O=C(Nc1ccccc1)Nc1cc(OCC(F)(F)F)cc(OCC(F)(F)F)c1	62.1*	-13.8	5.0	44.3	94.8*	-1.0
CCNC(=O)C[C@H]1CC[C@@H]2[C@H](COC[C@@H](O)CN2C(=O)CC)O1	/	/	-5.3	5.7	1.5	-2.2
C[C@@H]1CN([C@H](C)CO)C(=O)Cc2cc(NS(=O)(=O)c3ccc(Cl)cc3)ccc2O[C@H]1CN(C)Cc1ccc(Cl)c(Cl)c1	4.8[16.7 µM]	/	/	-3.7	-1.6	-4.0
COc1ccc(NC(=O)Nc2ccc3c(c2)C(=O)N([C@@H](C)CO)C[C@H](C)[C@H](CN(C)C(=O)c2ccccc2)OCCCC[C@H](C)O3)cc1	56.4*[16.7 µM]	/	/	2.2	10.2	0.1
